Experimental data: PMC5248944 (International Journal of Nanomedicine, 2017)

Assays:
[1] = type: physicochemical; settings: 35°C, 5-FU 1.25 mg/mL in donor phase; control slope = Km
Procedure, shortened: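 Dynamic dialysis was run at 35°C across porous cellulose (12.5 kDa cutoff). The donor held 5 mL of lyophilised-then-regenerated nanoparticles, plain drug solution, or drug with 0.25 mg/mL chitosan HCl; the receiver held 100 mL demineralised water under sink conditions. The receiver was sampled at intervals for HPLC (RP-18, 0.05 M KH2PO4/0.1% triethylamine, UV 266 nm). Ff came from the ln[(Cd/Cd0)×100]-vs-time slope; ≥3 repeats.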

[2] = Dynamic dialysis at 4°C: drug–polymer interactions in TSOH, sol state; type: physicochemical; settings: 5-FU 1.25 mg/mL, printed value is slope ×10^3
Procedure, shortened: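 Sol-state formulations were tested by dynamic dialysis at 4°C. The donor held 5 mL of formulation; the receiver held 100 mL of 0.08 M HCl with β-glycerophosphate. Receiver drug was measured at intervals. Each day's run order was control, two formulations, then control again on the same membrane, with a fresh membrane daily. Bound fraction was taken as 1−Ff from the log-linear slope.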

Which “slope of straight line ± standard deviation, ln[(Cd/Cd0)×100] vs t” value [1] does the source give for `O=c1[nH]cc(F)c(=O)[nH]1` [Control, 5-fluorouracil] here?
The value was 0.841±0.029 hours.

And the “Modulus of straight-line slope (×10^3) ± SD (n=8)” value [2]?
The value was 5.06±0.75 1/minutes.
